# A selection: hits, their analogues and other compounds. The true share with any hit is near 0.89%.
# ABCB6 inh MLPCN = ABCB6 transporter inhibitors, primary screen, K562-ABCB6 cells, flow cytometry, MLPCN library; K562-ABCB6 porphyrin accumulation, 1 h; hits give low values; fluorescence ratio to DMSO, % at 10 µM; 360,000 compounds, 0.19% hits;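 active = fluorescence ratio to DMSO below 75%, the collection mean minus 3 SD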;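 note: signal is porphyrin accumulated inside mitochondria; 100% equals median channel fluorescence of DMSO control wells; lower ratio means ABCB6 inhibition with less porphyrin fluorescence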
# PG9 binder = binders of HIV-1 gp120 antibody PG9, primary screen, biochemical, TR-FRET; 360,000 compounds, 0.43% hits; inhibition, % at 6.7 µM; TR-FRET gp120-PG9 antibody binding; HIV-1 gp120 / PG9 antibody interaction; AID 624416, 2012; in the data active = inhibition above about 8.5%
# hiPSC survival = enhancers of single-cell hiPSC survival, primary screen, ATPlite luminescence | 100% = ROCK inhibitor wells, 0% = DMSO | survival enhancement, % at 20 µM | AID 602274, 2012 | 360,000 compounds, 0.044% hits; in the data active = survival enhancement above about 18%;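 note: cells exposed to compounds for 16 hours before the ATP read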
# Arrestin-AP2 inh = inhibitors of beta-arrestin/AP2 binding, primary screen, biochemical, GPCR trafficking, flow cytometry; FITC-arrestin peptide / GST-AP2 beads; AP2 beta2 appendage carries R879A mutation; inhibition, % at 10 µM; AID 504490, 2011; beta-arrestin 1 C-terminal peptide binding to AP2 beta2-adaptin appendage (human); 340,000 compounds, 0.31% hits;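 active = inhibition above a set limit, near 3 SD of compounds lacking own fluorescence, cut at about 54% in these data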;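 note: plate controls were DMSO wells for no effect and 5 µM unlabelled arrestin peptide for full effect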
#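 Assay system: GST-AP2 R879A bound to glutathione beads, E. coli-expressed; Medium: PBS with 0.05% Tween 20 and 0.1% BSA; Also added: fluorescein-tagged arrestin peptide at 50 nM final; Timing: 12 min plus 1 h, RT; Measured by: flow cytometry, FL1 (488/535 nm); Evaluation: percent drop in bead-associated FITC signal.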
# PG9 binder conf = binders of anti-gp120 antibody PG9, confirmation, biochemical, TR-FRET. shares compounds with PG9 binder. TR-FRET PG9 antibody binding. inhibition, % at 6.7 µM. 1,500 compounds, 90% hits. AID 651571, 2012; in the data active = inhibition above about 9%
# PGV04 Ab binding = binders of control antibody PGV04, counter-screen for PG9 antibody binder project, biochemical, TR-FRET, distinct HIV envelope site. shares compounds with PG9 binder. TR-FRET PGV04 antibody-gp120 binding. inhibition, % at 6.7 µM. 1,500 compounds, 95% hits. AID 651604, 2012; in the data active = inhibition above about 9.5%
# PG9 bind DR = small-molecule binders of antibody PG9, dose response, biochemical, TR-FRET, HIV-1 gp120 antibody; shares compounds with PG9 binder; TR-FRET PG9 antibody-gp120 binding inhibition; IC50, µM; 95 tested, under 10 active; in the data active = IC50 below about 10 µM
# PGV04 DR counter = binders of control antibody PGV04, dose response, counter-screen for PG9 antibody binder project, biochemical, TR-FRET, distinct HIV envelope site. shares compounds with PG9 binder. TR-FRET binding to control antibody PGV04. IC50, µM. 95 compounds, 20% hits. AID 651937, 2012
# PG126 DR counter = binders of control antibody PG126, dose response, counter-screen for PG9 antibody binder project, biochemical, TR-FRET, distinct HIV envelope site. shares compounds with PG9 binder. TR-FRET binding to antibody PG126, counterscreen. IC50, µM. 95 compounds, 20% hits. AID 651939, 2012
# Numbers without * were called inactive; i = inactive; . = not tested or not shown. Cut-off read from the data, not from the text of the source, unless noted: active = IC50 below about 9 µM; inactive = the rest.
SMILES,ABCB6 inh MLPCN,PG9 binder,hiPSC survival,Arrestin-AP2 inh,PG9 binder conf,PGV04 Ab binding,others
CC(CNC(=O)[C@@H](Cc1ccccc1)NC(=O)[C@H]1O[C@@H](n2cnc3c(=O)[nH]c(N)nc32)[C@H](O)[C@@H]1O)c1ccccc1 (stereo not given in full),.,-1,.,.,.,.,
CCN(CC)C(=O)[C@H]1C[C@@H]2[C@H](C[C@@H](c3ccccc3)[C@H]1C)N(c1ccc(F)cc1)C(=O)N2C/C=C(\C)CCC=C(C)C,.,0,.,.,.,.,
CCOC(=O)COc1cccc2c(=O)n(CC(=O)N3CCc4ccccc43)ccc12,95,14*,0,11,21*,25*,
COc1ccc2c(-c3ccccc3)cc(SCC(=O)NC(N)=O)nc2c1,92,17*,0,23,28*,65*,
Cc1cc(Nc2ccc(OC(F)F)cc2)cc(=O)n1-c1ccc(OC(F)F)cc1,.,0,.,.,.,.,
O=C(COc1ccccc1)Nc1nc2cc3c(cc2s1)OCO3,99,21*,0,-7,33*,46*,
O=C(C=Cc1ccc(O)c(O)c1)NCC(=O)NC(Cc1ccccc1)C(=O)O (stereo not given),.,-1,.,.,.,.,
COC(=O)Cc1nnn2c1[C@H](C)[C@@H](OC)c1ccc(C(F)(F)F)cc1-2,.,0,.,.,.,.,
Cc1nonc1NC(=O)CSc1nc2c(C)cccc2cc1C#N,171,9.8*,-2,1,42*,66*,
Cc1cccc(S(=O)(=O)Nc2cccc3c2C(=O)c2ccccc2-3)c1,101,11*,0,27,15*,17*,
CC(C)[C@@H]1CC[C@@H](C)C[C@H]1OC[B-](F)(F)F,.,-1,.,.,.,.,
CCCC(=O)OC[C@H]1CN([C@H](C)c2ccccc2)S(=O)(=O)c2c(F)cccc2O1,.,1,.,.,.,.,
Cc1cc(N2CCNC[C@H]2C)ccc1N1C[C@@H](C)O[C@@H](C)C1,.,-3,.,.,.,.,
C/C(=N\NC(=O)C1COc2ccccc2O1)c1ccc(Cl)s1 (stereo not given),97,24*,2,-17,6,8,
NS(=O)(=O)c1ccc(CCNc2ccn3nc(-c4ccccc4)cc3n2)cc1,103,-1,4,.,.,.,
Cc1nn(Cc2ccc(C(=O)Nc3ccccc3C(F)(F)F)o2)c(C)c1Br,95,2,0,-14,.,.,
CC(=O)Nc1sc(C)c(C)c1C(=O)OCC(=O)Nc1ccc(S(N)(=O)=O)cc1,104,9.6*,0,28,13*,23*,
Clc1ccc(-c2csc(NCC3CCCO3)n2)cc1 (stereo not given),.,-4,.,.,.,.,
Cc1sc2ncnc(N3CCC(C(=O)Nc4nnc(CC(C)C)s4)CC3)c2c1C,97,14*,0,5,42*,54*,
O=C(O)C1CC=CCC1C(=O)N1CCN(c2nc(-c3ccccc3Cl)c3cc(Br)ccc3n2)CC1 (stereo not given),98,13*,-1,-18,25*,41*,
CC(=O)Nc1ccc(NC(=O)C2(C)Cc3c(-c4cccc(C(F)(F)F)c4)ccnc3O2)cc1 (stereo not given),98,-3,-3,.,.,.,
COc1ccc2nc(SC)c(C#N)cc2c1,103,13*,0,-19,26*,58*,
N#Cc1ccc(S(=O)(=O)N2CCCc3nc(-c4ccccc4)ccc32)cc1,.,0,.,.,.,.,
COC(=O)CSc1nc2cc3c(cc2cc1C#N)OCO3,101,15*,-2,24,33*,71*,
O=C(CNC(=O)c1ccc(Br)cc1)c1ccc(Br)cc1,99,11*,0,-1,18*,26*,
SMILES,ABCB6 inh MLPCN,PG9 binder,hiPSC survival,Arrestin-AP2 inh,PG9 binder conf,PGV04 Ab binding,others
CC(=O)Nc1ccc(NC(=O)CSc2ncnc3sc(C)c(C)c23)cc1,94,-1,0,15,.,.,
Cc1ccc(OCCNC(=O)[C@@H](Cc2ccccc2)NC(=O)[C@H]2O[C@@H](n3ccc(=O)[nH]c3=O)[C@H](O)[C@@H]2O)cc1C,.,-1,.,.,.,.,
CCc1ccccc1NC(=O)CC1S/C(=N\c2nccs2)N(CC)C1=O (stereo not given),95,15*,-1,27,9.0*,12*,
C#CCNC(=O)C[C@H]1C[C@@]2(C(=O)OC)C(=C[C@H](C(C)(C)C)O[C@@H]2C)N(CCC2=CCCCC2)C1=O,.,-1,.,.,.,.,
COc1cc2cc(C(=O)N(C)Cc3ccccc3)[nH]c2cc1OC,94,16*,2,35,15*,22*,
Cc1c(C(=O)N/N=C/c2ccccc2)[nH]c2ccc(Cl)cc12,102,-1,1,-1,.,.,
COCCN1Cc2cc(C(=O)OC)c3c(c2C1=O)c1cc(OC)ccc1n3S(C)(=O)=O,.,-1,.,.,.,.,
CCOC(=O)c1cnc2c(Cl)cc(Cl)cc2c1NCCOCCO,91,13*,1,-3,9.7*,12*,
COc1cccc(NC(=O)CN(C)C(=O)CNC(=O)c2sc3ccccc3c2Cl)c1,102,7,1,2,.,.,
CCOC(=O)CNC(=S)N(CCCN1CCN(C)CC1)Cc1cccs1,94,13*,0,12,5,9.8*,
COc1ccc(CCNC(=O)COc2ncnc3cc([N+](=O)[O-])ccc23)cc1,102,-1,-2,5,.,.,
CCNC(=O)c1cccc(NC(=O)CN2C(=O)NC3(CCCCC3)C2=O)c1,100,1,0,-6,.,.,
Cc1cc(C)cc(NC(=O)CCc2nc3sc4c(c3c(=O)[nH]2)CCCC4)c1,97,11*,-1,-16,17*,23*,
